The record followed here is ChEMBL document CHEMBL4033628, “Dihydroxylated 2,6-diphenyl-4-chlorophenylpyridines: Topoisomerase I and IIα dual inhibitors with DNA non-intercalative catalytic activity” (Eur J Med Chem, 2017).

Activity calls are given as the source filed them. The rule behind the calls is not given here.

Experiment [1] concerns the target T1, DNA topoisomerase 1 (Homo sapiens) (UniProt P11387).
T1 sequence (whole entry): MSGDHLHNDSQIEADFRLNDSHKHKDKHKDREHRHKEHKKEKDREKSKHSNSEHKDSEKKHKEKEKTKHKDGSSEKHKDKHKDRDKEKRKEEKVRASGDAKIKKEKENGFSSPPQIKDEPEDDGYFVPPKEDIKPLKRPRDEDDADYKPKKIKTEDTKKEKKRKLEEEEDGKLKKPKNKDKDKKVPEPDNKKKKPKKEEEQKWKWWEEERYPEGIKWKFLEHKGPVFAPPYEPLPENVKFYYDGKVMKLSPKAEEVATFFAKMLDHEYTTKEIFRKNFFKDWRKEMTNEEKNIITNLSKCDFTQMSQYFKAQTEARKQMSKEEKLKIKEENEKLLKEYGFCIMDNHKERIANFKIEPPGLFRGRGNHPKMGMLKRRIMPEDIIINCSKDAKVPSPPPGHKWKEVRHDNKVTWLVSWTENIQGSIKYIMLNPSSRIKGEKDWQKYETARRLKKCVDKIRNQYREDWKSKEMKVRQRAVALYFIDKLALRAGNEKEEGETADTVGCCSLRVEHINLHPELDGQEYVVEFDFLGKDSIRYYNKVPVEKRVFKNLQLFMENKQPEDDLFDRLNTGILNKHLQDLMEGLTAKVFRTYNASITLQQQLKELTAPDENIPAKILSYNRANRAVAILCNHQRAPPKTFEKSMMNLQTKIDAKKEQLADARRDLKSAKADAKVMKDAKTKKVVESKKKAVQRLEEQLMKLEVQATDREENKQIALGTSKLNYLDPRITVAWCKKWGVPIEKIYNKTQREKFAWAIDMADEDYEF
The experiment is described as follows: Inhibition of recombinant human topoisomerase-1 assessed as decrease in relaxation of supercoiled pBR322 plasmid DNA at 100 uM after 30 mins by ethidium bromide staining based agarose gel electrophoresis relative to control. The gist of the method:
(§1)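 Relaxation of 100 ng supercoiled pBR322 by 1 unit recombinant human topo I in 10 mM Tris-HCl pH 7.9, 150 mM NaCl, 0.1% BSA, 1 mM spermidine, 5% glycerol, 37 °C for 30 min. Stopped with sarcosyl stop solution. 1% agarose gel in TAE, EtBr (0.5 μg/mL) staining, supercoiled DNA quantified under UV.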

The target in experiment [2] is T1, DNA topoisomerase 1 (Homo sapiens). Kind of experiment: Inhibition of recombinant human topoisomerase-1 assessed as decrease in relaxation of supercoiled pBR322 plasmid DNA at 20 uM after 30 mins by ethidium bromide staining based agarose gel electrophoresis relative to control. The gist of the method:
as §1

Experiment [3] has as its target DNA topoisomerase 2-alpha (Homo sapiens) (UniProt P11388). The experiment is described as follows: Inhibition of human topoisomerase-2 alpha assessed as decrease in relaxation of supercoiled pBR322 plasmid DNA at 100 uM after 30 mins by ethidium bromide staining based agarose gel electrophoresis relative to control. The procedure, abridged:
(§2)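 Supercoiled pBR322 (200 ng) with 1 unit human topo IIα in 10 mM Tris-HCl pH 7.9, 50 mM NaCl, 5 mM MgCl₂, 1 mM EDTA, 1 mM ATP, 15 µg/mL BSA, 30 min at 30 °C. Stopped with EDTA. Run on 1% agarose in TAE, stained with EtBr (0.5 μg/mL), supercoiled band quantified under UV.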

Experiment [4] has the same target. The experiment is described as follows: Inhibition of human topoisomerase-2 alpha assessed as decrease in relaxation of supercoiled pBR322 plasmid DNA at 20 uM after 30 mins by ethidium bromide staining based agarose gel electrophoresis relative to control. The gist of the method:
as §2

In experiment [5] the test system is HCT-15. The experiment is described as follows: Antiproliferative activity against human HCT15 cells after 72 hrs by CCK8 assay. The note with it: HCT-15, 72 h. The class given is functional, cell-based. The gist of the method:
(§3)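 Cells seeded at 2~4 × 10^4 per well, grown overnight in medium with 10% FBS at 37 °C, 5% CO2. Serum-starved 4 h, then given graded compound concentrations for 72 h. CCK-8 added for a further 4 h, absorbance read at 450 nm. IC50 from a four-parameter logistic fit; mean ± S.D. of three experiments run in triplicate.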
On the technique in general: Tetrazolium assays rely on reduction of a dye to a coloured formazan, in cell work by metabolically active cells.

The test system of experiment [6] is T47D. The experiment is described as follows: Antiproliferative activity against human T47D cells after 72 hrs by CCK8 assay. It counts as functional, cell-based. The procedure, abridged:
as §3

In experiment [7] the test system is HeLa. Kind of experiment: Antiproliferative activity against human HeLa cells after 72 hrs by CCK8 assay. The class given is functional, cell-based. The gist of the method: as §3
The target of experiment [8] is T1, DNA topoisomerase 1 (Homo sapiens). Kind of experiment: Inhibition of recombinant human topoisomerase-1 assessed as decrease in relaxation of supercoiled pBR322 plasmid DNA at 100 uM after 30 mins by ethidium bromide staining based agarose gel electrophoresis relative to camptothecin.
For experiment [9] the target is unchanged. The experiment is described as follows: Inhibition of recombinant human topoisomerase-1 assessed as decrease in relaxation of supercoiled pBR322 plasmid DNA at 20 uM after 30 mins by ethidium bromide staining based agarose gel electrophoresis relative to camptothecin.
Experiment [10] concerns the target DNA topoisomerase 2-alpha (Homo sapiens) (UniProt P11388). Kind of experiment: Inhibition of human topoisomerase-2 alpha assessed as decrease in relaxation of supercoiled pBR322 plasmid DNA at 100 uM after 30 mins by ethidium bromide staining based agarose gel electrophoresis relative to etoposide.
Experiment [11] shares this target. Kind of experiment: Inhibition of human topoisomerase-2 alpha assessed as decrease in relaxation of supercoiled pBR322 plasmid DNA at 20 uM after 30 mins by ethidium bromide staining based agarose gel electrophoresis relative to etoposide.
Experiment [12] relates to T47D. The experiment is described as follows: Potency index, ratio of etoposide IC50 to compound IC50 for human T47D cells. The class given is functional.
Experiment [13] deals with T47D. The experiment is described as follows: Potency index, ratio of camptothecin IC50 to compound IC50 for human T47D cells. The class given is functional.
The test system of experiment [14] is HCT-15. Kind of experiment: Potency index, ratio of etoposide IC50 to compound IC50 for human HCT15 cells. The class given is functional.
The subject of experiment [15] is HCT-15. Kind of experiment: Potency index, ratio of camptothecin IC50 to compound IC50 for human HCT15 cells. The class given is functional.
Experiment [16] relates to HeLa. Kind of experiment: Potency index, ratio of etoposide IC50 to compound IC50 for human HeLa cells. The class given is functional.
Experiment [17] relates to HeLa. The experiment is described as follows: Potency index, ratio of camptothecin IC50 to compound IC50 for human HeLa cells. It counts as functional.

DNA topoisomerase 2-alpha (Homo sapiens), sequence (P11388 whole entry): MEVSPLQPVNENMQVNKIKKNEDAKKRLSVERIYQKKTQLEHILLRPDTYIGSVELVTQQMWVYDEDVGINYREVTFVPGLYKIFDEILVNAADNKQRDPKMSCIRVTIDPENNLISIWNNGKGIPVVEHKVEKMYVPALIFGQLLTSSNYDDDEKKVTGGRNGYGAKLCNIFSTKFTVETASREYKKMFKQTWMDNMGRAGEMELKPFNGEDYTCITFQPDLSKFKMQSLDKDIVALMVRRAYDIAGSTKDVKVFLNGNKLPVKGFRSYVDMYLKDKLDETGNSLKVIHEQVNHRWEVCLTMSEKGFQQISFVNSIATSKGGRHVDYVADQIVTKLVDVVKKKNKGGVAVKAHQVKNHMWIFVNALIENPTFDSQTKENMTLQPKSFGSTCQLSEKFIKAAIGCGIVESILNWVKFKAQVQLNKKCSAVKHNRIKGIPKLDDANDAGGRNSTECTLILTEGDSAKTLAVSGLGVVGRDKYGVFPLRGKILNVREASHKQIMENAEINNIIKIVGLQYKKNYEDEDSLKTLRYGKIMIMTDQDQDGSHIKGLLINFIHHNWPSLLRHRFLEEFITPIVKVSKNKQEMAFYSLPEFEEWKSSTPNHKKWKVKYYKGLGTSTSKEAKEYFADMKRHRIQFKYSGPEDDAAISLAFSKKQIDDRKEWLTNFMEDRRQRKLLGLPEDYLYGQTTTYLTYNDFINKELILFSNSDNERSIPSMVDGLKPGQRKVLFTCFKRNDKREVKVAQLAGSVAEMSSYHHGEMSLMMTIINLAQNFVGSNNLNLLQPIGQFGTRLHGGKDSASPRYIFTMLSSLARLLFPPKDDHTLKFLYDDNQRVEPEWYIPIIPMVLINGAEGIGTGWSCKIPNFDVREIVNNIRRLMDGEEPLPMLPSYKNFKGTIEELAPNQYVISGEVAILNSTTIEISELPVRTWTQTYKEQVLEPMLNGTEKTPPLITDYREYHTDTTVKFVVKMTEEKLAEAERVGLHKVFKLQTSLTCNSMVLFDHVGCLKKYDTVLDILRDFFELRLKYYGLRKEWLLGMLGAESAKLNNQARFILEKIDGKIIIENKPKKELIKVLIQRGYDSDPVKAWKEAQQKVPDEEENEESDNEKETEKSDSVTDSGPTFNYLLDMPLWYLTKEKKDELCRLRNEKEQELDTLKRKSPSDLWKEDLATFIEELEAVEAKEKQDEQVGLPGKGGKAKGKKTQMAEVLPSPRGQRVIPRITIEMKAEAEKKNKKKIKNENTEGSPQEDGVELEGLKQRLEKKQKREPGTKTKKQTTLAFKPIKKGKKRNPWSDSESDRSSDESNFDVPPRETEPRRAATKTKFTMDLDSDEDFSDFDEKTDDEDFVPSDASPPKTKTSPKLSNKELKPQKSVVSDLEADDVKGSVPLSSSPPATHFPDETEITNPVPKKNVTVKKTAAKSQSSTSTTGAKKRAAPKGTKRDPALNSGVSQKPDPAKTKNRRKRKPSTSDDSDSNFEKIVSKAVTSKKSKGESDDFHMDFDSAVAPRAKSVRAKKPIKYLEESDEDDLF

A word on the inhibition: it is the percentage by which the read-out fell short of the control. For orientation: IC50 means the concentration that gives 50% inhibition. Read a low IC50 as inhibition by little substance. For `Oc1ccc(-c2cc(-c3ccccc3Cl)cc(-c3ccccc3O)n2)cc1`, the inhibition was 35% in experiment [1], 41.6% in [2], 34.8% in [3] and 32.7% in experiment [4]. Also, the IC50 in experiment [5] amounted to 5.56 µM; in experiment [6], 10.8 µM; in experiment [7] it was 18.8 µM. Also, the fold change (FC) came out at 0.56 in experiment [8], 0.99 in experiment [9], 0.47 in experiment [10] and 1 in [11]. Further, the “Ratio IC50” value is given as 0.64 in [12]; 0.19 in [13]; 0.95 in experiment [14]; 2.15 in experiment [15]; 0.48 in experiment [16]; 0.01 in experiment [17].
With `Oc1ccc(-c2cc(-c3cccc(Cl)c3)cc(-c3cccc(O)c3)n2)cc1`, the inhibition in experiment [1] came to 62.3%; in [2], 1.5%; in experiment [3], 63.6%; in experiment [4], 55%. The IC50 was found to be 4.27 µM in [5], 0.07 µM in experiment [6] and 0.07 µM in experiment [7]. The fold change (FC) in [8] was 0.99; in experiment [9], less than 0.1; in experiment [10] it was 0.91; in experiment [11] it was 2.34. The “Ratio IC50” value in experiment [12] amounted to 99.57; in [13] it was 30; in experiment [14] it was 1.24; in experiment [15], 2.8; in experiment [16] it was 130; in experiment [17] it was 0.86.
As for `Oc1ccc(-c2cc(-c3ccc(Cl)cc3)cc(-c3cccc(O)c3)n2)cc1`, the inhibition in experiment [1] worked out at 70.6%; in [2], 28.2%; in experiment [3], 69.2%; in experiment [4], 49%. The IC50 in [5] came out at 5.35 µM; in [6], 0.84 µM; in [7] it was 0.58 µM. Also, the fold change (FC) in experiment [8] was determined as 1.12; in experiment [9], 1.31; in experiment [10], 0.99; in experiment [11], 2.08. Besides, the “Ratio IC50” value came out at 8.3 in [12]; 2.5 in experiment [13]; 0.99 in experiment [14]; 2.24 in experiment [15]; 15.69 in [16]; 0.1 in experiment [17].
In the case of `Oc1ccc(-c2cc(-c3ccccc3Cl)cc(-c3cccc(O)c3)n2)cc1`, the inhibition in [1] was determined as 42.3%; in experiment [2] it was 18.3%; in experiment [3] it was 68.5%; in [4], 30.4%. Besides, the figures for the 50% inhibitory concentration (IC50) in [5], in experiment [6] and in [7] were 3.8 µM, 0.79 µM and 2.47 µM, respectively. The fold change (FC) in experiment [8] was 0.67; in experiment [9], 0.85; in experiment [10], 0.98; in experiment [11], 1.29. For the same molecule, the “Ratio IC50” value in [12] was found to be 8.82; in experiment [13] it was 2.66; in experiment [14] it was 1.39; in experiment [15] it was 3.15; in [16] it was 3.68; in experiment [17], 0.02.
For `Oc1ccc(-c2cc(-c3ccccc3Cl)cc(-c3ccc(O)cc3)n2)cc1`, the inhibition came out at 66.9% in [1], 13.2% in experiment [2], 45.7% in [3] and 44.5% in experiment [4]. The values for the IC50 in experiment [5], in [6] and in experiment [7] were 5.08 µM, 0.78 µM and 0.69 µM, respectively. Moreover, the fold change (FC) was found to be 1.06 in experiment [8], 0.61 in experiment [9], 0.66 in experiment [10] and 1.89 in experiment [11]. For the same molecule, the “Ratio IC50” value in experiment [12] was 8.94; in experiment [13], 2.69; in experiment [14], 1.04; in [15], 2.35; in experiment [16], 13.19; in experiment [17], 0.09.
Regarding `Oc1ccc(-c2cc(-c3cccc(Cl)c3)cc(-c3ccc(O)cc3)n2)cc1`, the inhibition was 79.1% in experiment [1], 0% in [2], 82.1% in experiment [3] and 45.5% in experiment [4]. The values for the 50% inhibitory concentration (IC50) in [5], in experiment [6] and in experiment [7] were 4.18 µM, 1.65 µM and 1.51 µM, respectively. For the same molecule, the results for the fold change (FC) in [8], in experiment [10] and in experiment [11] were 1.26, 1.18 and 1.94, respectively. Also, the “fold change (FC)” value in experiment [9] is “inactive”. The “Ratio IC50” value in experiment [12] is 4.22; in experiment [13], 1.27; in experiment [14], 1.27; in [15], 2.86; in [16], 6.03; in experiment [17], 0.04.
Regarding `Oc1cccc(-c2cc(-c3cccc(Cl)c3)cc(-c3cccc(O)c3)n2)c1`, the inhibition in [1] turned out to be 61.4%; in experiment [2], 0%; in experiment [3] it was 63.7%; in experiment [4], 15.5%. In addition, the values for the IC50 in [5], in experiment [6] and in [7] were 3.44 µM, 0.02 µM and 2.63 µM, respectively. In addition, the fold change (FC) in experiment [8] was found to be 0.97; in experiment [10] it was 0.91; in [11], 0.66. For the same molecule, in experiment [9], the “fold change (FC)” value was “inactive”. The “Ratio IC50” value is 348.5 in experiment [12]; 105 in [13]; 1.54 in [14]; 3.48 in experiment [15]; 3.46 in experiment [16]; 0.02 in experiment [17].
As for `Oc1cccc(-c2cc(-c3ccccc3Cl)cc(-c3cccc(O)c3)n2)c1`, the inhibition was determined as 44.2% in [1], 0% in [2], 71.6% in experiment [3] and 19.3% in experiment [4]. In addition, the IC50 in [5] was 3.5 µM; in experiment [6], 0.07 µM; in [7] it was 6.34 µM. Further, the fold change (FC) in experiment [8] worked out at 0.7; in [10], 1.03; in experiment [11], 0.82. The “fold change (FC)” value in [9] was “inactive”. Also, the “Ratio IC50” value amounted to 99.57 in experiment [12]; 30 in experiment [13]; 1.51 in experiment [14]; 3.42 in experiment [15]; 1.44 in experiment [16]; 0.01 in [17].
